The record followed here is ChEMBL document CHEMBL1806379, “Efficient synthesis of antifungal active 9-substituted-3-aryl-5H,13aH-quinolino[3,2-f][1,2,4]triazolo[4,3-b][1,2,4]triazepines in ionic liquids” (2011).

Molecules are shown by their SMILES.

Format in all cases: functional
For test [1], the system named is Penicillium chrysogenum. The experiment in a line: Antifungal activity against Penicillium notatum sp. at 1000 ug after 24 hrs by paper disc technique. The note with it: read-out: IZ. The procedure, abridged: (§1)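 Potato dextrose agar plates: sterilized base layer overlaid with seeded medium (cooled to 40 °C, spore suspension from ten-day cultures of A. niger, A. flavus, P. notatum and Rhizopus species added), chilled before use. Disc diffusion, incubation at 28 °C; zone read after 24 h from disc centre. I% = (C − T)/C × 100 (C, zone diameter in check; […]). Fluconazole (500 and 1000 µg/ml) as standard.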

Test [2] concerns Aspergillus flavus. The experiment in a line: Antifungal activity against Aspergillus flavus at 1000 ug after 24 hrs by paper disc technique. The conditions noted are these: read-out: IZ. The procedure, abridged:
as §1

Test [3] deals with Aspergillus flavus. The experiment in a line: Antifungal activity against Aspergillus flavus at 1000 ug after 24 hrs by paper disc technique relative to control. The procedure, abridged: as §1
The subject of test [4] is Aspergillus niger. The experiment in a line: Antifungal activity against Aspergillus niger at 500 ug after 24 hrs by paper disc technique. The conditions noted are these: read-out: IZ. In outline:
as §1

The subject of test [5] is Rhizopus. The experiment in a line: Antifungal activity against Rhizopus sp. at 500 ug after 24 hrs by paper disc technique. The note with it: read-out: IZ. The procedure, abridged: as §1
Test [6] deals with Aspergillus niger. As to the kind of experiment: Antifungal activity against Aspergillus niger at 500 ug after 24 hrs by paper disc technique relative to control. In outline: as §1
In test [7] the test system is Aspergillus niger. The experiment in a line: Antifungal activity against Aspergillus niger at 1000 ug after 24 hrs by paper disc technique. The conditions noted are these: read-out: IZ. In outline:
as §1

Test [8] relates to Penicillium chrysogenum. As to the kind of experiment: Antifungal activity against Penicillium notatum sp. at 500 ug after 24 hrs by paper disc technique. The note with it: read-out: IZ. The procedure, abridged:
as §1

Test [9] has as its system Aspergillus flavus. The experiment in a line: Antifungal activity against Aspergillus flavus at 500 ug after 24 hrs by paper disc technique relative to control. In outline:
as §1

Test [10] concerns Rhizopus. As to the kind of experiment: Antifungal activity against Rhizopus sp. at 500 ug after 24 hrs by paper disc technique relative to control. In outline:
as §1

Test [11] deals with Aspergillus flavus. The experiment in a line: Antifungal activity against Aspergillus flavus at 500 ug after 24 hrs by paper disc technique. The note with it: read-out: IZ. The procedure, abridged: as §1
Test [12] has as its system Penicillium chrysogenum. The experiment in a line: Antifungal activity against Penicillium notatum sp. at 500 ug after 24 hrs by paper disc technique relative to control. In outline:
as §1

Test [13] concerns Penicillium chrysogenum. As to the kind of experiment: Antifungal activity against Penicillium notatum sp. at 1000 ug after 24 hrs by paper disc technique relative to control. In outline: as §1
Test [14] concerns Aspergillus niger. The experiment in a line: Antifungal activity against Aspergillus niger at 1000 ug after 24 hrs by paper disc technique relative to control. In outline: as §1
Test [15] relates to Rhizopus. As to the kind of experiment: Antifungal activity against Rhizopus sp. at 1000 ug after 24 hrs by paper disc technique. The note with it: read-out: IZ. In outline: as §1
In test [16] the test system is Rhizopus. As to the kind of experiment: Antifungal activity against Rhizopus sp. at 1000 ug after 24 hrs by paper disc technique relative to control. In outline: as §1

`C1=Nn2c(nnc2-c2ccccc2)Nc2nc3ccccc3cc21`: the zone of inhibition at 1000 µg/disc is 54 mm in the test with Penicillium chrysogenum [1], 45 mm in the test on Aspergillus flavus [2], 43 mm with Aspergillus niger [7] and 30 mm in the test with Rhizopus [15]. Further, the Activity is 70% with Aspergillus flavus [3]; 53.33% with Aspergillus niger [6]; 53.33% in the test on Aspergillus flavus [9]; 50% in the test on Rhizopus [10]; 73.33% with Penicillium chrysogenum [12]; 90% with Penicillium chrysogenum [13]. Moreover, the Activity in the test with Aspergillus niger [14] was 71.66%; in the test on Rhizopus [16] it was 50%. In addition, the zone of inhibition at 500 µg/disc came out at 39 mm with Aspergillus niger [4], 30 mm in the test on Rhizopus [5], 44 mm in the test with Penicillium chrysogenum [8] and 32 mm in the test with Aspergillus flavus [11].
`O=[N+]([O-])c1ccc(-c2nnc3n2N=Cc2cc4ccccc4nc2N3)cc1`: the zone of inhibition at 1000 µg/disc in the test with Penicillium chrysogenum [1] came out at 52 mm; in the test with Aspergillus flavus [2] it was 36 mm; in the test on Aspergillus niger [7] it was 38 mm; with Rhizopus [15], 26 mm. Besides, the Activity was 60% in the test on Aspergillus flavus [3]; 33.33% with Aspergillus niger [6]; 60% in the test on Aspergillus flavus [9]; 41.66% in the test on Rhizopus [10]; 71.66% in the test with Penicillium chrysogenum [12]; 86.66% in the test on Penicillium chrysogenum [13]. Moreover, the values for the Activity with Aspergillus niger [14] and in the test on Rhizopus [16] were 63.33% and 43.33%, respectively. In addition, the zone of inhibition at 500 µg/disc in the test with Aspergillus niger [4] stood at 22 mm; in the test on Rhizopus [5], 25 mm; in the test with Penicillium chrysogenum [8], 43 mm; in the test on Aspergillus flavus [11], 36 mm.
Take `Cc1ccc2nc3c(cc2c1)C=Nn1c(nnc1-c1ccccc1Cl)N3`: the zone of inhibition at 1000 µg/disc worked out at 42 mm with Penicillium chrysogenum [1], 32 mm with Aspergillus flavus [2], 43 mm with Aspergillus niger [7] and 32 mm in the test on Rhizopus [15]. For the same compound, the Activity was 53.33% in the test on Aspergillus flavus [3]; 40% in the test with Aspergillus niger [6]; 70.66% in the test on Aspergillus flavus [9]; 46.66% in the test with Rhizopus [10]; 73.33% in the test with Penicillium chrysogenum [12]; 70% in the test on Penicillium chrysogenum [13]. In addition, the Activity in the test with Aspergillus niger [14] is 71.66%; in the test on Rhizopus [16] it was 53.33%. Besides, the zone of inhibition at 500 µg/disc came to 24 mm with Aspergillus niger [4], 28 mm with Rhizopus [5], 44 mm in the test on Penicillium chrysogenum [8] and 42 mm in the test on Aspergillus flavus [11].
In the case of `Cc1ccc2nc3c(cc2c1)C=Nn1c(nnc1-c1ccc([N+](=O)[O-])cc1)N3`, the zone of inhibition at 1000 µg/disc in the test on Penicillium chrysogenum [1] is 42 mm; with Aspergillus flavus [2] it was 49 mm; in the test on Aspergillus niger [7], 40 mm; in the test on Rhizopus [15], 30 mm. Besides, the Activity with Aspergillus flavus [3] is 81.66%; in the test on Aspergillus niger [6] it was 56.66%; with Aspergillus flavus [9], 71.66%; in the test with Rhizopus [10], 33.33%; with Penicillium chrysogenum [12] it was 80%; with Penicillium chrysogenum [13], 70%. The Activity in the test on Aspergillus niger [14] turned out to be 66.66%; in the test on Rhizopus [16] it was 50%. The zone of inhibition at 500 µg/disc with Aspergillus niger [4] stood at 34 mm; with Rhizopus [5], 20 mm; in the test with Penicillium chrysogenum [8], 48 mm; in the test on Aspergillus flavus [11], 43 mm.
As for `OC(Cn1cncn1)(Cn1cncn1)c1ccc(F)cc1F` [FLUCONAZOLE], the zone of inhibition at 1000 µg/disc came out at 54 mm in the test on Penicillium chrysogenum [1], 42 mm in the test on Aspergillus flavus [2], 48 mm in the test with Aspergillus niger [7] and 42 mm with Rhizopus [15]. The Activity amounted to 70% with Aspergillus flavus [3]; 70% with Aspergillus niger [6]; 58.33% in the test with Aspergillus flavus [9]; 63.33% with Rhizopus [10]; 86.66% in the test on Penicillium chrysogenum [12]; 90% in the test on Penicillium chrysogenum [13]. The Activity in the test with Aspergillus niger [14] was 80%; in the test on Rhizopus [16], 70%. For the same compound, the zone of inhibition at 500 µg/disc in the test with Aspergillus niger [4] came out at 42 mm; in the test with Rhizopus [5], 38 mm; in the test with Penicillium chrysogenum [8], 52 mm; in the test on Aspergillus flavus [11] it was 35 mm.
